Source: paper PMC5094435 (Saudi Pharmaceutical Journal : SPJ, 2015)
Values after ≈ are worked out from the molar mass of the structure shown. Values joined by “and” are separate entries in the source; they are usually repeats but may differ in a detail not shown here. Equal values may be shown once.

Columns and labels:
[1] = system: carrageenan induced edema; assay: Anti-inflammatory activity, carrageenan induced rat paw edema; type: in vivo, Wistar rats; settings: inhibition of edema, rats
Summary of the method: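 Used the Winter et al. paw oedema method in Wistar rats of either sex (160–200 g), housed six per cage and acclimatised 48 h. Percent inhibition of oedema was calculated at 1, 2, 3 and 4 h. Diclofenac served as the standard drug.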

[2] = system: Pseudomonas aeruginosa (MTCC 741); assay: Antibacterial activity; type: cell-based; settings: for MIC: Pseudomonas aeruginosa, MTCC741, read-out: MIC, P. aeruginosa
Summary of the method: (§1)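 Screened by a standard method against S. aureus MTCC 96, B. subtilis MTCC 121, E. coli MTCC 1652 and P. aeruginosa MTCC 741. Ciprofloxacin was the reference antibiotic. Only compounds active at 100 μg/mL went on to MIC determination.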

mucosal damage = assay: Acute ulcerogenic activity; type: in vivo, Albino rats; settings: rats, mean ± SEM
Summary of the method: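 Conducted in Albino rats (160–200 g, housed six per cage, acclimatised 48 h) following Cioli et al. Gastric mucosal damage was scored at the end of the study. Ulcerogenic potential (severity index) came from comparing the mean score of each treated group with that of the control rats.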

[3] = system: Bacillus subtilis (MTCC 121); assay: Antibacterial activity; type: cell-based; settings: MTCC121, read-out: MIC, B. subtilis
Summary of the method: as §1

[4] = system: tail immersion (hot water 55 °C); assay: Central analgesic activity, tail immersion method; type: in vivo, Swiss albino mice; settings: mice, mean ± SEM; for Central analgesic activity [tail immersion (reaction time in min)] 1 h: 1 h after the dosing; for Central analgesic activity [tail immersion (reaction time in min)] 2 h: 2 h after the dosing
Summary of the method: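 Used the same mice from the writhing test after a washout period. Each mouse was held in a restrainer and the protruding tail (up to 5 cm) was dipped in 55 °C water. Withdrawal time was recorded as reaction time at 1 h and 2 h post-dose. Data are mean ± SEM, analysed by ANOVA followed by Dunnett's t test.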

[5] = system: acetic acid induced writhing; assay: Peripheral analgesic activity, acetic acid induced writhing method; type: in vivo, Swiss Albino mice; settings: mice; for Peripheral analgesic activity (writhing test) No. of writhing: mean ± SEM; for Peripheral analgesic activity (writhing test) % Protection: vs control group
Summary of the method: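 Writhing was induced with aqueous acetic acid in Swiss albino mice (20–30 g) of either sex, six per group. % Protection = (Wc − Wt)/Wc × 100, where Wc and Wt are the mean writhing counts of the control and test groups.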

Aspergillus niger = assay: Antifungal activity; type: cell-based; settings: read-out: MIC, A. niger
Summary of the method: (§2)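 Run by the poison food technique against Aspergillus niger and Aspergillus flavus. Fluconazole was the reference drug.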

[6] = system: Staphylococcus aureus (MTCC 96); assay: Antibacterial activity; type: cell-based; settings: MTCC96, read-out: MIC, S. aureus
Summary of the method: as §1

Aspergillus flavus = assay: Antifungal activity; type: cell-based; settings: read-out: MIC, A. flavus
Summary of the method: as §2

[7] = system: Escherichia coli (MTCC 1652); assay: Antibacterial activity; type: cell-based; settings: for MIC: Escherichia coli, MTCC1652, read-out: MIC, E. coli
Summary of the method: as §1

Structure (SMILES)	MIC [2] [µg/mL]	MIC [3] [µg/mL]	MIC (Aspergillus niger) [µg/mL]	MIC [6] [µg/mL]	MIC (Aspergillus flavus) [µg/mL]	MIC [7] [µg/mL]	MIC, P. aeruginosa ([2]; P. aeruginosa (MTCC 741))	MIC, E. coli ([7]; E. coli (MTCC 1652))	% Inhibition ± SEM After 1 h [1]	% Inhibition ± SEM After 2 h [1]	% Inhibition ± SEM After 3 h [1]	Ulcerogenic activity (severity index) (mucosal damage)	Central analgesic activity [tail immersion (reaction time in min)] 1 h [4]	Central analgesic activity [tail immersion (reaction time in min)] 2 h [4]	Peripheral analgesic activity (writhing test) No. of writhing [5]	Peripheral analgesic activity (writhing test) % Protection [5] [%]	% Inhibition ± SEM After 4 h [1] [%]
O=C1OC(c2ccc3ccccc3c2)=CC1=Cc1cc2cc(Cl)ccc2nc1Cl [Compound 5b, 3-[(2,6-Dichloroquinolin-3-yl)methylene]-5-(naphthalene-2-yl)furan-2(3H)-one]	50 (≈ 120 µM)	12.5 (≈ 29.9 µM)	25 (≈ 59.8 µM)	12.5 (≈ 29.9 µM)	50 (≈ 120 µM)	25 (≈ 59.8 µM)			74 ± 0.18^∗∗ %	67 ± 0.06^∗∗ %	39 ± 0.29%	0.33 ± 0.35^∗	3.2 ± 0.2^∗ min	4.4 ± 0.5 min	26.2 ± 4.1	37.61	
O=C1OC(c2ccc3ccccc3c2)=CC1=Cc1cc2cc([N+](=O)[O-])ccc2nc1Cl [Compound 5d, 3-[(2-Chloro-6-nitroquinolin-3-yl)methylene]-5-(naphthalene-2-yl)furan-2(3H)-one]	25 (≈ 58.3 µM)	25 (≈ 58.3 µM)	25 (≈ 58.3 µM)	12.5 (≈ 29.1 µM)	25 (≈ 58.3 µM)	12.5 (≈ 29.1 µM)			79 ± 0.12^∗∗ %	61 ± 0.15^∗∗ %	56 ± 0.25^∗ %		4.4 min and 4.4 ± 0.6^∗∗ min	6.5 min and 6.5 ± 0.2 ^∗ min	6.0 ± 2.2^∗∗		
O=C1OC(c2ccc(-c3ccccc3)cc2)=CC1=Cc1cc2cc([N+](=O)[O-])ccc2nc1Cl [Compound 5h, 3-[(2-Chloro-6-nitroquinolin-3-yl)methylene]-5-(biphenyl-4-yl)furan-2(3H)-one]	> 100	> 100	25 (≈ 55 µM)	25 (≈ 55 µM)	25 (≈ 55 µM)	50 (≈ 110 µM)			73 ± 0.08^∗∗ %	58 ± 0.15^∗∗ %	50 ± 0.13%	0.40 ± 0.36	4.3 min and 4.3 ± 0.4^∗∗ min	6.2 min and 6.2 ± 1.5^∗ min	7.6 ± 2.3^∗∗		
O=C1NC(c2ccc3ccccc3c2)=CC1=Cc1cc2cc(Cl)ccc2nc1Cl [Compound 6b, 3-[(2,6-Dichloroquinolin-3-yl)methylene]-5-(naphthalene-2-yl)-1H-pyrrol-2(3H)-one]	50 (≈ 120 µM)	6.25 (≈ 15 µM)	12.5 (≈ 30 µM)	6.25 (≈ 15 µM)	12.5 (≈ 30 µM)	50 (≈ 120 µM)			62 ± 0.09^∗ %	66 ± 0.18^∗∗ %	53 ± 0.17%	0.43 ± 0.33	1.8 ± 0.2 min	4.2 ± 0.6 min	13.8 ± 4.4^∗	67.14	
O=C(O)Cc1ccccc1Nc1c(Cl)cccc1Cl [Diclofenac, diclofenac, reference compound]												0.86 ± 0.28	8.2 ± 0.2^∗∗ min	8.8 ± 0.2^∗∗ min	4.2 ± 1.0^∗∗	90	92

Second part, led by results:

MIC [2] [µg/mL]	MIC [3] [µg/mL]	MIC (Aspergillus niger) [µg/mL]	MIC [6] [µg/mL]	MIC (Aspergillus flavus) [µg/mL]	MIC [7] [µg/mL]	MIC, P. aeruginosa ([2]; P. aeruginosa (MTCC 741))	MIC, E. coli ([7]; E. coli (MTCC 1652))	Structure (SMILES)	% Inhibition ± SEM After 1 h [1]	% Inhibition ± SEM After 2 h [1]	% Inhibition ± SEM After 3 h [1]	Ulcerogenic activity (severity index) (mucosal damage)	Central analgesic activity [tail immersion (reaction time in min)] 1 h [4]	Central analgesic activity [tail immersion (reaction time in min)] 2 h [4]	Peripheral analgesic activity (writhing test) No. of writhing [5]	Peripheral analgesic activity (writhing test) % Protection [5] [%]	% Inhibition ± SEM After 4 h [1] [%]
> 100	25 (≈ 49.3 µM)	50 (≈ 98.5 µM)	25 (≈ 49.3 µM)	25 (≈ 49.3 µM)	12.5 (≈ 24.6 µM)			O=C1C(=Cc2cc3cc(Cl)ccc3nc2Cl)C=C(c2ccc3ccccc3c2)N1Cc1ccccc1 [Compound 7b, 1-Benzyl-3-[(2,6-dichloroquinolin-3-yl)methylene]-5-(naphthalene-2-yl)-1H-pyrrol-2(3H)-one]	84 ± 0.06^∗∗ %	74 ± 0.21^∗∗ %	70 ± 0.23^∗ %	0.36 ± 0.35^∗	2.4 ± 0.3 min	3.4 ± 0.2 min	25.4 ± 4.8	39.52	
> 100	25 (≈ 48.3 µM)	25 (≈ 48.3 µM)	25 (≈ 48.3 µM)	50 (≈ 96.5 µM)	25 (≈ 48.3 µM)			O=C1C(=Cc2cc3cc([N+](=O)[O-])ccc3nc2Cl)C=C(c2ccc3ccccc3c2)N1Cc1ccccc1 [Compound 7d, 1-Benzyl-3-[(2-chloro-6-nitroquinolin-3-yl)methylene]-5-(naphthalene-2-yl)-1H-pyrrol-2(3H)-one]	83 ± 0.06^∗∗ %	73 ± 0.15^∗∗ %	66 ± 0.26%	0.40 ± 0.32	3.2 ± 0.4^∗ min	5.4 ± 1.9 min	21.0 ± 10.0^∗	50	
50 (≈ 93.7 µM)	12.5 (≈ 23.4 µM)	25 (≈ 46.9 µM)	12.5 (≈ 23.4 µM)	50 (≈ 93.7 µM)	25 (≈ 46.9 µM)			O=C1C(=Cc2cc3cc(Cl)ccc3nc2Cl)C=C(c2ccc(-c3ccccc3)cc2)N1Cc1ccccc1 [Compound 7f, 1-Benzyl-3-[(2,6-dichloroquinolin-3-yl)methylene]-5-(biphenyl-4-yl)-1H-pyrrol-2(3H)-one]	84 ± 0.12%	74 ± 0.19^∗∗ %	63 ± 0.14^∗ %	0.53 ± 0.12	3.2 ± 0.2^∗ min	6.2 min and 6.2 ± 1.5^∗ min	12.8 ± 3.8^∗∗		
> 100	50 (≈ 97.5 µM)	25 (≈ 48.7 µM)	25 (≈ 48.7 µM)	50 (≈ 97.5 µM)	> 100	did not show any inhibition	did not show any inhibition	Cc1ccc2nc(Cl)c(C=C3C=C(c4ccc(-c5ccccc5)cc4)N(Cc4ccccc4)C3=O)cc2c1 [Compound 7g, 1-Benzyl-3-[(2-chloro-6-methylquinolin-3-yl)methylene]-5-(biphenyl-4-yl)-1H-pyrrol-2(3H)-one]	69 ± 0.03^∗∗ %	54 ± 0.14^∗∗ %	30 ± 0.20%						40 ± 0.16
50 (≈ 91.9 µM)	> 100	50 (≈ 91.9 µM)	25 (≈ 46 µM)	> 100	50 (≈ 91.9 µM)			O=C1C(=Cc2cc3cc([N+](=O)[O-])ccc3nc2Cl)C=C(c2ccc(-c3ccccc3)cc2)N1Cc1ccccc1 [Compound 7h, 1-Benzyl-3-[(2-chloro-6-nitroquinolin-3-yl)methylene]-5-(biphenyl-4-yl)-1H-pyrrol-2(3H)-one]	36 ± 0.13%	65 ± 0.24^∗∗ %	58 ± 0.34^∗ %		5.5 min and 5.5 ± 0.3^∗∗ min	6.4 min and 6.4 ± 0.3^∗ min	10.4 ± 3.7^∗∗		
